Results published in ChEMBL document CHEMBL1124121, “Occurrence and pharmacological significance of metabolic ortho-hydroxylation of 5- and 8-hydroxy-2-(di-n-propylamino)tetralin” (1988).
The source made the active and inactive calls. The rule behind the calls is not given here.

Assays:
Rattus norvegicus [1] = species: Rattus norvegicus; assay: Effect on dopamine accumulation in limbic system of rat; Inactive; type: functional, organism-based
Rattus norvegicus [2] = species: Rattus norvegicus; assay: Effect on 5-HTP accumulation in limbic system of rat.; type: functional
Rattus norvegicus [3] = species: Rattus norvegicus; assay: Effect on 5-HTP accumulation in striatum of rat.; type: functional
Rattus norvegicus [4] = species: Rattus norvegicus; assay: Effect on 5-HTP accumulation in hemispheres of rat.; type: functional
Rattus norvegicus [5] = species: Rattus norvegicus; assay: Effect on dopamine accumulation in striatum of rat; Inactive; type: functional, organism-based
Rattus norvegicus [6] = species: Rattus norvegicus; assay: Effect on dopamine accumulation in striatum of rat.; type: functional
Rattus norvegicus [7] = species: Rattus norvegicus; assay: Effect on 5-HTP accumulation in hemispheres of rat; Inactive; type: functional, organism-based
Rattus norvegicus [8] = species: Rattus norvegicus; assay: Effect on dopamine accumulation in hemispheres of rat; Inactive; type: functional, organism-based
Rattus norvegicus [9] = species: Rattus norvegicus; assay: Effect on 5-HTP accumulation in striatum of rat; Inactive; type: functional, organism-based
Rattus norvegicus [10] = species: Rattus norvegicus; assay: Effect on dopamine accumulation in limbic system of rat.; type: functional
Rattus norvegicus [11] = species: Rattus norvegicus; assay: Effect on 5-HTP accumulation in limbic system of rat; Inactive; type: functional, organism-based
Rattus norvegicus [12] = assay: post-synaptic effect was assayed by the increase in locomotor activity (reserpine pretreatment), at 12.5 umol/kg; type: functional
In short: (§1)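 Male Sprague-Dawley rats pretreated sc in the neck with reserpine (5 mg/kg), then given the compound sc in the neck (n = 4). Placed singly in motility meters immediately after dosing; locomotor counts accumulated over 0–30 min. Student's t test.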

Rattus norvegicus [13] = species: Rattus norvegicus; assay: Apparent kinetic constant(Km) for the O-Methylation on crude rat liver microsomes.; type: functional, organism-based
Rattus norvegicus [14] = species: Rattus norvegicus; assay: Apparent kinetic constant(Vmax) for the O-Methylation on crude rat liver microsomes at 1 mg of protein; type: functional
Rattus norvegicus [15] = species: Rattus norvegicus; assay: Effect on dopamine accumulation in hemispheres of rat.; type: functional
[16] = Ratio of Km to that Vmax in crude rat liver microsomes was determined; settings: Microsome
Rattus norvegicus [17] = assay: post-synaptic effect was assayed by the increase in locomotor activity (reserpine pretreatment), at 3.15 umol/kg; type: functional; in short: as §1
Rattus norvegicus [18] = assay: Brain Concentration at 15(umol/kg, sc) without tropolone pretreatment in rat cortex; type: functional, organism-based
In short: (§2)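 Male Wistar rats dosed sc in the neck with compound in saline (1 mL/kg), with or without tropolone pretreatment. Killed by decapitation 45 min later; striatum, cerebellum and cortex dissected and frozen at -80 °C. Perchloric acid extracts purified over Sephadex G10 and the formic acid eluate analysed by reversed-phase HPLC with electrochemical detection. Mean ± SEM, n = 4.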

Rattus norvegicus [19] = assay: Brain Concentration at 15(umol/kg, sc) without tropolone pretreatment in rat cerebellum; type: functional, organism-based; in short: as §2
Rattus norvegicus [20] = assay: Brain Concentration of 7,8-di-OH-DPAT after 15(umol/kg) sc administration without tropolone pretreatment in rat striatum; type: functional, organism-based; in short: as §2
Rattus norvegicus [21] = assay: Brain Concentration of 7,8-di-OH-DPAT after 15(umol/kg) sc administration without tropolone pretreatment in rat cerebellum; type: functional, organism-based; in short: as §2
Rattus norvegicus [22] = assay: Brain Concentration of 7,8-di-OH-DPAT after 15(umol/kg) sc administration without tropolone pretreatment in rat cortex; type: functional, organism-based; in short: as §2
Rattus norvegicus [23] = assay: Brain Concentration at 15(umol/kg, sc) without tropolone pretreatment in rat striatum; type: functional, organism-based; in short: as §2
Rattus norvegicus [24] = assay: Brain Concentration at 15(umol/kg, sc) with tropolone pretreatment in rat cerebellum; type: functional, organism-based; in short: as §2
Rattus norvegicus [25] = assay: Brain Concentration at 15(umol/kg, sc) with tropolone pretreatment in rat cortex; type: functional, organism-based; in short: as §2
Rattus norvegicus [26] = assay: Brain Concentration of 7,8-di-OH-DPAT after 15(umol/kg) sc administration with tropolone pretreatment in rat cerebellum; type: functional, organism-based; in short: as §2
Rattus norvegicus [27] = assay: Brain Concentration of 7,8-di-OH-DPAT after 15(umol/kg) sc administration with tropolone pretreatment in rat striatum; type: functional, organism-based; in short: as §2
Rattus norvegicus [28] = assay: Brain Concentration at 15(umol/kg, sc) with tropolone pretreatment in rat striatum; type: functional, organism-based; in short: as §2
Rattus norvegicus [29] = assay: Brain Concentration of 7,8-di-OH-DPAT after 15(umol/kg) sc administration with tropolone pretreatment in rat cortex; type: functional, organism-based; in short: as §2
Rattus norvegicus [30] = assay: Brain Concentration of 5,6-di-OH-DPAT after 25 (umol/kg) sc administration without tropolone pretreatment in rat cortex; type: functional, organism-based; in short: as §2
Rattus norvegicus [31] = assay: Brain Concentration of 5,6-di-OH-DPAT after 25 (umol/kg) sc administration without tropolone pretreatment in rat cerebellum; type: functional, organism-based; in short: as §2
Rattus norvegicus [32] = assay: Brain Concentration at 25 (umol/kg, sc) with tropolone pretreatment in rat cortex; type: functional, organism-based; in short: as §2
Rattus norvegicus [33] = assay: Brain Concentration at 25 (umol/kg, sc) with tropolone pretreatment in rat cerebellum; type: functional, organism-based; in short: as §2
Rattus norvegicus [34] = assay: Brain Concentration of 5,6-di-OH-DPAT after 25 (umol/kg) sc administration without tropolone pretreatment in rat striatum; type: functional, organism-based; in short: as §2
Rattus norvegicus [35] = assay: Brain Concentration at 25 (umol/kg, sc) without tropolone pretreatment in rat cortex; type: functional, organism-based; in short: as §2
Rattus norvegicus [36] = species: Rattus norvegicus; assay: Apparent kinetic constant(Vmax) for the aromatic hydroxylation on crude rat liver microsomes at 1 mg of protein; type: functional
In short: (§3)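 Crude rat liver microsomes (0.5 mg protein/mL) were incubated with substrate at 37 °C for 3 min in 0.1 M Tris, pH 7.4, with 0.1 mM NADPH and MgCl₂. The reaction was stopped with perchloric acid. Catechol products in the supernatant were measured by HPLC with electrochemical detection. Apparent Km and Vmax came from Lineweaver-Burk plots of 3–4 substrate concentrations, each run in triplicate.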

Rattus norvegicus [37] = assay: Brain Concentration at 25 (umol/kg, sc) without tropolone pretreatment in rat cerebellum; type: functional, organism-based; in short: as §2
Rattus norvegicus [38] = assay: Brain Concentration of 5,6-di-OH-DPAT after 25 (umol/kg) sc administration with tropolone pretreatment in rat cerebellum; type: functional, organism-based; in short: as §2
Rattus norvegicus [39] = assay: Brain Concentration at 25 (umol/kg, sc) with tropolone pretreatment in rat striatum; type: functional, organism-based; in short: as §2
Rattus norvegicus [40] = species: Rattus norvegicus; assay: Apparent kinetic constant(Km) for the aromatic hydroxylation on crude rat liver microsomes.; type: functional, organism-based; in short: as §3
Rattus norvegicus [41] = assay: Brain Concentration at 25 (umol/kg, sc) without tropolone pretreatment in rat striatum; type: functional, organism-based; in short: as §2
Rattus norvegicus [42] = assay: Brain Concentration of 5,6-di-OH-DPAT after 25 (umol/kg) sc administration with tropolone pretreatment in rat cortex; type: functional, organism-based; in short: as §2
Rattus norvegicus [43] = assay: Brain Concentration of 5,6-di-OH-DPAT after 25 (umol/kg) sc administration with tropolone pretreatment in rat striatum; type: functional, organism-based; in short: as §2
Rattus norvegicus [44] = assay: post-synaptic effect was assayed by the increase in locomotor activity (reserpine pretreatment), at 0.25 umol/kg; type: functional; in short: as §1

Row | Compound | ED50 (Rattus norvegicus [2]) [µmol/kg] | ED50 (Rattus norvegicus [3]) [µmol/kg] | ED50 (Rattus norvegicus [4]) [µmol/kg] | ED50 (Rattus norvegicus [6]) [µmol/kg] | ED50 (Rattus norvegicus [7]) | ED50 (Rattus norvegicus [8]) | ED50 (Rattus norvegicus [9]) | ED50 (Rattus norvegicus [10]) [µmol/kg] | ED50 (Rattus norvegicus [11]) | Km (Rattus norvegicus [13]) [µM] | Vmax (Rattus norvegicus [14]) [pM/min] | Ratio [16] | further results
1 | CCCN(CCC)C1CCc2cccc(OC)c2C1 (configuration not stated) | 0.34 | 0.29 | 0.23 |  |  |  |  |  |  |  |  |  | ED50 (Rattus norvegicus [1]): inactive; ED50 (Rattus norvegicus [5]): inactive
2 | CCCN(CCC)[C@@H]1CCc2ccc(O)cc2C1 |  |  |  | 0.17 | inactive | inactive | inactive | 0.18 | inactive |  |  |  | 
3 | CCCN(CCC)C1CCc2c(cccc2OC)C1 (configuration not stated) |  |  |  | 0.018 | inactive | inactive | inactive | 0.013 | inactive |  |  |  | 
4 | CCCN(CCC)C1CCc2c(ccc(O)c2OC)C1 (configuration not stated) |  |  |  | 0.125 | inactive | inactive | inactive | 0.16 | inactive |  |  |  | Motor activity (Rattus norvegicus [12]): <204
5 | CCCN1CCC[C@@H](c2ccc(O)c(O)c2)C1 |  |  |  |  |  |  |  |  |  | 77 | 37000 |  | 
6 | CCCN(CCC)C1CCc2ccc(O)c(O)c2C1 (configuration not stated) | 1.53 | 1.39 | 1.05 | 0.977 |  |  |  | 0.986 |  | 2400 | 280 | 117 | ED50 (Rattus norvegicus [15]): 1.75 µmol/kg; Motor activity (Rattus norvegicus [17]): <31
7 | CCCN(CCC)C1CCc2cccc(O)c2C1 (configuration not stated) [8-OH-DPAT] | 0.048 | 0.045 | 0.068 |  |  | inactive |  |  |  |  |  |  | Concentration (Rattus norvegicus [18]): 10.7 nM/g; Concentration (Rattus norvegicus [19]): 8.1 nM/g; ED50 (Rattus norvegicus [1]): inactive; Concentration (Rattus norvegicus [20]): 0.65 nM/g; Concentration (Rattus norvegicus [21]): 0.5 nM/g; Concentration (Rattus norvegicus [22]): 0.64 nM/g; Concentration (Rattus norvegicus [23]): 10.3 nM/g; Concentration (Rattus norvegicus [24]): 9 nM/g; Concentration (Rattus norvegicus [25]): 13.2 nM/g; Concentration (Rattus norvegicus [26]): 0.54 nM/g; Concentration (Rattus norvegicus [27]): 0.58 nM/g; Concentration (Rattus norvegicus [28]): 12.3 nM/g; ED50 (Rattus norvegicus [5]): inactive; Concentration (Rattus norvegicus [29]): 0.7 nM/g
8 | CCCN(CCC)C1CCc2ccc(O)c(OC)c2C1 (configuration not stated) | 1.49 | 2.06 | 1.62 | 0.35 |  | inactive |  | 0.314 |  |  |  |  | Motor activity (Rattus norvegicus [12]): <149
9 | CCCN(CCC)C1CCc2c(O)cccc2C1 (configuration not stated) [5-OH-DPAT] |  |  |  | 0.009 | inactive | inactive | inactive | 0.011 | inactive |  |  | 19600 | Concentration (Rattus norvegicus [30]): 0.08 nM/g; Concentration (Rattus norvegicus [31]): 0.08 nM/g; Concentration (Rattus norvegicus [32]): 12.7 nM/g; Concentration (Rattus norvegicus [33]): 9.4 nM/g; Concentration (Rattus norvegicus [34]): 0.2 nM/g; Concentration (Rattus norvegicus [35]): 12.1 nM/g; Vmax (Rattus norvegicus [36]): 1180 pM/min; Concentration (Rattus norvegicus [37]): 8.5 nM/g; Concentration (Rattus norvegicus [38]): 0.3 nM/g; Concentration (Rattus norvegicus [39]): 11.9 nM/g; Km (Rattus norvegicus [40]): 60 µM; Concentration (Rattus norvegicus [41]): 10.8 nM/g; Concentration (Rattus norvegicus [42]): 0.37 nM/g; Concentration (Rattus norvegicus [43]): 0.43 nM/g
10 | CCCN(CCC)C1CCc2c(ccc(O)c2O)C1 (configuration not stated) |  |  |  | 0.007 | inactive | inactive | inactive | 0.007 | inactive | 80 | 400 | 5000 | Motor activity (Rattus norvegicus [44]): <529
